Reference: publication PMC10089208 (Proceedings of the National Academy of Sciences of the …, 2023)
Each block holds one molecule with its values, some of them ahead of it. Bridge positions count the residues as written; N and C are the ends. Peptide text beside a SMILES is read from it.

Legend:
LRP6E1E2 = assay: ELISA competition assay of Wnt.cys peptides with Fab YW210 for LRP6E1E2; assay type: binding, human; details: LRP6E1E2 constant at 3x EC50, serial dilution of YW210
[1] = system: Wnt1-mediated β-catenin signaling; assay: TOPbrite dual-luciferase reporter assay, inhibition of Wnt1-mediated signaling; assay type: cell-based, human; details: HEK293 TOPbrite cells transfected with Wnt1; treatment 6 h before measurement
Summary of the method: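 Wnt1 construct was transfected with FuGENE HD into TOPbrite/Renilla HEK293 cells (DMEM/F12, 10% FBS, hygromycin, 37 °C), seeded 24 h earlier, then incubated 24–48 h. Linker peptides or LRP6 Fabs were added 6 h before reading. Dual-Glo firefly/Renilla luminescence ratio was calculated, in some instances normalized to nontreated controls.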

Reck = assay: ELISA binding of linker peptides to Reck; details: immobilised biotinylated peptide
Summary of the method: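 Neutravidin-coated (5 μg/mL) plates blocked with 0.5% BSA/PBS for 2 h at room temperature, then loaded with 1 μg biotinylated linker peptide per well. Serial dilutions of His-tagged Reck in PBS/0.5% BSA/0.05% Tween 20 were incubated for 45 min at room temperature. After washing, bound protein was detected with HRP anti-His (1:5,000, 45 min) and TMB, reading absorbance at 450 nm.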

[2] = system: HEK293 TOPbrite reporter cells, β-catenin signaling; assay type: cell-based, human; details: transfection of 0 to 25 ng construct, 24 to 48 h; normalized to empty vector
Summary of the method: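 HEK293 cells carried a stable firefly TOPbrite Wnt reporter plus pRL-SV40 Renilla and were kept in DMEM/F12 (50:50) with 10% FBS, GlutaMAX and 40 μg/mL hygromycin at 37 °C, 5% CO2. Cells were seeded at 20,000–40,000 per well, grown 24 h, then transfected with 0–25 ng Wnt or chimera construct using FuGENE HD. After 24–48 h, Dual-Glo firefly/Renilla ratio was normalized to empty vector.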

[3] = system: HEK293 luciferase reporter cells, phospho-LRP6 and active β-catenin; assay type: cell-based, human; details: overexpression, 250 ng DNA, 24 h, Western blot
[4] = target: hLRP6_(E1E2) (residues 20 to 631), C-terminal hexahistidine-tag, for ELISA (human, UniProt O75581); assay: ELISA
Chain of hLRP6_(E1E2) (residues 20 to 631), C-terminal hexahistidine-tag, for ELISA (O75581 20-631): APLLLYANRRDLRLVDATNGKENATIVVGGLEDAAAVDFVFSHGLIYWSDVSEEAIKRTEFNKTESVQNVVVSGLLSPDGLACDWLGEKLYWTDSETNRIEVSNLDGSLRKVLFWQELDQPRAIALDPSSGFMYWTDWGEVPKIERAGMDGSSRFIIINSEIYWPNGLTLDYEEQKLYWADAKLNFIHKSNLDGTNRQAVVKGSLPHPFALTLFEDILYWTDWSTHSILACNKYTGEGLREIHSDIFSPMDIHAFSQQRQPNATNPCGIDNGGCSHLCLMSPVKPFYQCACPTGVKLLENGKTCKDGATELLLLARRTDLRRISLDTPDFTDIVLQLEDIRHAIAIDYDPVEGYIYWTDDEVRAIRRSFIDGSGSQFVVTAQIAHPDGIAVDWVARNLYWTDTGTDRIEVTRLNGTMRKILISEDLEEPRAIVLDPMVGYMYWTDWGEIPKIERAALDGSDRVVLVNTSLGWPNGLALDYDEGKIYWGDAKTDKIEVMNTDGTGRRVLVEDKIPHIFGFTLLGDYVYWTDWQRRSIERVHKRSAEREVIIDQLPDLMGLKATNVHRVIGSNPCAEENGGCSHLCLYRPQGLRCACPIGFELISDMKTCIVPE

competition of Fab YW210 with the peptide for LRP6E1E2 binding (LRP6E1E2): competed strongly | inhibition of Wnt1-mediated β-catenin signaling [1]: inhibited
Molecule: CC(C)C[C@@H]1NC(=O)[C@H](CCC(=O)O)NC(=O)[C@H](C)NC(=O)[C@H](CCCNC(=N)N)NC(=O)[C@H](CO)NC(=O)[C@H](C)NC(=O)[C@H](CCCNC(=N)N)NC(=O)[C@H](CC(N)=O)NC(=O)[C@H](CO)NC(=O)CNC(=O)[C@H](CCCNC(=N)N)NC(=O)[C@H](CC(N)=O)NC(=O)CNC(=O)[C@H](Cc2ccc(O)cc2)NC(=O)[C@H](CC(C)C)NC(=O)[C@H](C(C)C)NC(=O)[C@H](CCCNC(=N)N)NC(=O)[C@H](CO)NC(=O)[C@@H](NC(=O)CN)CSSC[C@@H](C(=O)N[C@H](C(=O)O)C(C)C)NC(=O)[C@H](CC(=O)O)NC(=O)[C@H](Cc2c[nH]cn2)NC(=O)[C@@H]2CCCN2C(=O)[C@H](CO)NC(=O)[C@@H]2CCCN2C(=O)[C@@H]2CCCN2C(=O)[C@H](CCCCN)NC(=O)[C@H](Cc2c[nH]cn2)NC(=O)[C@H](C)NC(=O)[C@@H]2CCCN2C(=O)[C@H](CC(=O)O)NC(=O)[C@H](CCC(=O)O)NC(=O)[C@@H]2CCCN2C(=O)[C@H](CCC(=O)O)NC(=O)[C@H](CC(C)C)NC(=O)[C@H](CCCNC(=N)N)NC(=O)[C@H](CC(C)C)NC1=O [W1.cys] (H-GCSRVLYGNRGSNRASRAELLRLEPEDPAHKPPSPHDCV-OH; disulfide 2-38; N-terminus and C-terminus assumed)

competition of Fab YW210 with the peptide for LRP6E1E2 binding (LRP6E1E2): competed strongly | inhibition of Wnt1-mediated β-catenin signaling [1]: inhibited
Molecule: CSCC[C@@H]1NC(=O)[C@H](C(C)C)NC(=O)[C@H](CCC(N)=O)NC(=O)[C@H](C(C)C)NC(=O)[C@@H](NC(=O)CN)CSSC[C@@H](C(=O)N[C@H](C(=O)O)C(C)C)NC(=O)[C@H](CC(=O)O)NC(=O)[C@H]([C@@H](C)O)NC(=O)[C@H](CCCNC(=N)N)NC(=O)[C@H]([C@@H](C)O)NC(=O)[C@H](C)NC(=O)[C@H](CCCNC(=N)N)NC(=O)[C@H](CCCNC(=N)N)NC(=O)[C@H](Cc2ccc(O)cc2)NC(=O)CNC(=O)[C@H](CCC(N)=O)NC(=O)[C@H](CCCNC(=N)N)NC(=O)[C@H](C)NC(=O)[C@H](C)NC(=O)[C@H]([C@@H](C)O)NC(=O)[C@H](Cc2ccccc2)NC(=O)[C@H](CC(N)=O)NC(=O)[C@H](C)NC(=O)CNC(=O)[C@H](CC(=O)O)NC(=O)[C@H](CCC(N)=O)NC(=O)[C@H]([C@@H](C)O)NC(=O)[C@H](C)NC1=O [W2b.cys] (H-GCVQVMATQDGANFTAARQGYRRATRTDCV-OH; disulfide 2-29; N-terminus and C-terminus assumed)

competition of Fab YW210 with the peptide for LRP6E1E2 binding (LRP6E1E2): could not be outcompeted
Molecule: CSCC[C@@H]1NC(=O)[C@H](CCC(=O)O)NC(=O)[C@H](CO)NC(=O)[C@@H](NC(=O)[C@@H](N)CO)CSSC[C@@H](C(=O)N[C@H](C(=O)O)C(C)C)NC(=O)[C@H](CC(=O)O)NC(=O)[C@H](CCCNC(=N)N)NC(=O)[C@H](CCC(=O)O)NC(=O)[C@H]([C@@H](C)O)NC(=O)[C@@H]2CCCN2C(=O)[C@H](C(C)C)NC(=O)[C@H](CCCCN)NC(=O)[C@H](Cc2ccccc2)NC(=O)[C@H](Cc2ccc(O)cc2)NC(=O)[C@H]([C@@H](C)O)NC(=O)[C@H](Cc2ccc(O)cc2)NC(=O)[C@H](CCCNC(=N)N)NC(=O)[C@@H]2CCCN2C(=O)[C@H](CCCNC(=N)N)NC(=O)[C@H](CC(C)C)NC(=O)[C@H]([C@@H](C)O)NC(=O)[C@H](CCC(=O)O)NC(=O)[C@H](C(C)C)NC(=O)[C@H](Cc2c[nH]c3ccccc23)NC(=O)CNC(=O)[C@H](CCCNC(=N)N)NC(=O)[C@H](CO)NC(=O)[C@H](CCC(=O)O)NC(=O)[C@H](CCCNC(=N)N)NC(=O)[C@H](Cc2c[nH]cn2)NC(=O)[C@H](CCCCN)NC(=O)[C@H](CCC(=O)O)NC(=O)[C@H](C(C)C)NC(=O)[C@H](C(C)C)NC1=O [W3a.cys] (H-SCSEMVVEKHRESRGWVETLRPRYTYFKVPTERDCV-OH; disulfide 2-35; N-terminus and C-terminus assumed)

binding to Reck (Reck): bound Reck | competition of Fab YW210 with the peptide for LRP6E1E2 binding (LRP6E1E2): partially | inhibition of Wnt1-mediated β-catenin signaling [1]: inhibited
Molecule: CC[C@H](C)[C@@H]1NC(=O)[C@H](CCCCN)NC(=O)[C@H](CC(C)C)NC(=O)[C@H](Cc2ccccc2)NC(=O)[C@H]([C@@H](C)O)NC(=O)[C@@H]2CCCN2C(=O)[C@H](CCCNC(=N)N)NC(=O)[C@H](CCCCN)NC(=O)[C@H](CC(N)=O)NC(=O)[C@H](CCCNC(=N)N)NC(=O)[C@H](CO)NC(=O)[C@H](C)NC(=O)[C@H](CCCNC(=N)N)NC(=O)[C@H](C(C)C)NC(=O)[C@@H]2CCCN2C(=O)[C@H](CCC(=O)O)NC(=O)[C@H](C(C)C)NC(=O)[C@H](Cc2c[nH]cn2)NC(=O)[C@H](C(C)C)NC(=O)[C@@H](NC(=O)[C@@H](N)CCC(=O)O)CSSC[C@@H](C(=O)N[C@H](C(=O)O)C(C)C)NC(=O)[C@H](CC(=O)O)NC(=O)[C@H]([C@@H](C)O)NC(=O)[C@H](CC(=O)O)NC(=O)[C@H](CCSC)NC(=O)[C@@H]2CCCN2C(=O)[C@H](CCCCN)NC(=O)[C@H](CCCNC(=N)N)NC(=O)[C@H](Cc2ccc(O)cc2)NC(=O)[C@H](CO)NC(=O)[C@H](CC(C)C)NC(=O)[C@@H]2CCCN2C(=O)[C@H](CCCCN)NC(=O)[C@H](CCCCN)NC1=O [W7a.cys] (H-ECVHVEPVRASRNKRPTFLKIKKPLSYRKPMDTDCV-OH; disulfide 2-35; N-terminus and C-terminus assumed)

inhibition of Wnt1-mediated β-catenin signaling [1]: inhibited Wnt1-induced signaling
Molecule: YW210: Fab that binds predominantly to the LRP6 E1 domain [reference compound]

B1: Wnt3a: human Wnt3a, canonical, overexpressed (protein, UniProt P56704 19-352, looked up)
Protein Wnt-3a: SYPIWWSLAVGPQYSSLGSQPILCASIPGLVPKQLRFCRNYVEIMPSVAEGIKIGIQECQHQFRGRRWNCTTVHDSLAIFGPVLDKATRESAFVHAIASAGVAFAVTRSCAEGTAAICGCSSRHQGSPGKGWKWGGCSEDIEFGGMVSREFADARENRPDARSAMNRHNNEAGRQAIASHMHLKCKCHGLSGSCEVKTCWWSQPDFRAIGDFLKDKYDSASEMVVEKHRESRGWVETLRPRYTYFKVPTERDLVYYEASPNFCEPNPETGSFGTRDRTCNVSSHGIDGCDLLCCGRGHNARAERRREKCRCVFHWCCYVSCQECTRVYDVHTCK
β-catenin signaling induced by overexpression (TOPbrite) [2]: induced β-catenin signaling | LRP6 phosphorylation [3]: induced | accumulation of active (nonphosphorylated) β-catenin [3]: induced

binding result [4]: binds
B2: YW210.09 Fab (Fab, V domains shown)
VH: EVQLVESGGGLVQPGGSLRLSCAASGFTFTNSYIHWVRQAPGKGLEWVGWITPYGGYTNYADSVKGRFTISADTSKNTAYLQMNSLRAEDTAVYYCARGSGHVNAVKNYGYVMDYWGQGTLVTVSS
VL: DIQMTQSPSSLSASVGDRVTITCRASQDVSTAVAWYQQKPGKAPKLLIYSASFLYSGVPSRFSGSGSGTDFTLTISSLQPEDFATYYCQQSYTTPPTFGQGTKVEIK

B3: Wnt1: human Wnt1, canonical, overexpressed (protein, UniProt P04628 28-370, looked up)
Proto-oncogene Wnt-1: ANSSGRWWGIVNVASSTNLLTDSKSLQLVLEPSLQLLSRKQRRLIRQNPGILHSVSGGLQSAVRECKWQFRNRRWNCPTAPGPHLFGKIVNRGCRETAFIFAITSAGVTHSVARSCSEGSIESCTCDYRRRGPGGPDWHWGGCSDNIDFGRLFGREFVDSGEKGRDLRFLMNLHNNEAGRTTVFSEMRQECKCHGMSGSCTVRTCWMRLPTLRAVGDVLRDRFDGASRVLYGNRGSNRASRAELLRLEPEDPAHKPPSPHDLVYFEKSPNFCTYSGRLGTAGTAGRACNSSSPALDGCELLCCGRGHRTRTQRVTERCNCTFHWCCHVSCRNCTHTRVLHECL
β-catenin signaling induced by overexpression (TOPbrite) [2]: induced β-catenin signaling | LRP6 phosphorylation [3]: induced | accumulation of active (nonphosphorylated) β-catenin [3]: induced
